# ChEMBL document CHEMBL4325822, “Discovery of a tetrazolyl β-carboline with in vitro and in vivo osteoprotective activity under estrogen-deficient conditions” (Medchemcomm, 2018)
# The source made the active and inactive calls. No cut-off for these calls is given here.
# Legend:
# [1] = Toxicity in Sprague-Dawley rat model of OVX-induced bone loss assessed as uterine weight at 5 mg/kg, po via gavage for 12 weeks (reference value: 0.12 +/- 0.02 g); format: organism-based; details: in vivo, 2016 h
# [2] = tested on: Calvarial osteoblast; experiment: Osteogenic activity in Sprague-Dawley rat calvarial osteoblasts assessed as mineralized nodule formation at 100 pM after 21 days by alizarin red-S staining based light microscopic method; format: functional, cell-based
# In short: (§1)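 Osteoblasts at 10,000–15,000 cells/cm² in duplicate plates, 21 days in differentiation medium, medium changed every 48 h. Cells fixed in 4% PFA, stained with alizarin red-S (40 mM, pH 4.5, 30 min) and photographed. Stain extracted with 10% acetic acid, pH brought to 4.5 with ammonium hydroxide, read at 405 nm, normalized to cell number.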
# [3] = Increase in OCN mRNA expression in Sprague-Dawley rat calvarial osteoblasts at 100 pM by RT-PCR method relative to control; format: functional, Calvarial osteoblast
# In short: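 Primary calvarial osteoblasts were lysed in TRIzol after treatment, and total RNA was extracted. Transcripts were quantified by real-time PCR using the comparative CT (ΔΔCT) method.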
# [4] = tested on: Rattus norvegicus; experiment: Antiosteoporotic activity in Sprague-Dawley rat model of OVX-induced bone loss assessed as increase in femoral bone strength by measuring energy at 5 mg/kg, po via gavage for 12 weeks by 3 point bending test (reference value: 46.27 +/- 4.36 mJ); format: functional
# [5] = tested on: Rattus norvegicus; experiment: Upregulation of Runx2 mRNA expression in femur bone of Sprague-Dawley rat model of OVX-induced bone loss at 1 to 5 mg/kg, po via gavage for 12 weeks by qPCR analysis; format: functional, organism-based
# In short: (§2)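 Ovariectomized female SD rats, osteopenic after 12 weeks, dosed orally once daily for 12 weeks (1.0 or 5.0 mg·kg⁻¹·day⁻¹, 1% gum acacia vehicle); sham and OVX vehicle groups included. Femurs collected at sacrifice for qRT-PCR, analysed by the ΔΔCT method.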
# [6] = tested on: Rattus norvegicus; experiment: Antiosteoporotic activity in Sprague-Dawley rat model of OVX-induced bone loss assessed as mineral apposition rate at 1 mg/kg, po via gavage for 12 weeks by microcomputed tomographic analysis (reference value: 0.169 +/- 0.004 umeter/day); format: functional
# In short: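 Female Sprague-Dawley rats, 10-12 weeks old, ten per group, were ovariectomized and left 12 weeks for osteopenia. They were then dosed once daily by oral gavage for 12 weeks in 1% gum acacia vehicle. The estradiol arm received 100 µg·kg⁻¹ subcutaneously five days a week. Tetracycline and calcein were given intraperitoneally at 20 mg·kg⁻¹ each. Femur cross-sections (50 µm) were imaged by fluorescence microscopy for MAR and BFR.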
# [7] = tested on: Rattus norvegicus; experiment: Antiosteoporotic activity in Sprague-Dawley rat model of OVX-induced bone loss assessed as protection against microarchitectural deterioration by measuring trabecular number at 1 mg/kg, po via gavage for 12 weeks by microcomputed tomographic analysis (reference value: 0.56 +/- 0.06 /millimeter); format: functional
# In short: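 Adult female Sprague-Dawley rats were ovariectomized and left 12 weeks to become osteopenic. They then received 12 weeks of once-daily oral gavage (1% gum acacia vehicle) or subcutaneous estradiol, five days a week. Femurs were collected at sacrifice and scanned by micro-CT for BMD and trabecular microarchitecture. Ten rats per group; mean ± SEM.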
# [8] = tested on: Rattus norvegicus; experiment: Upregulation of type-1 collagen mRNA expression in femur bone of Sprague-Dawley rat model of OVX-induced bone loss at 1 to 5 mg/kg, po via gavage for 12 weeks by qPCR analysis; format: functional, organism-based; in short: as §2
# [9] = Toxicity in Sprague-Dawley rat model of OVX-induced bone loss assessed as luminal area at 1 mg/kg, po via gavage for 12 weeks (reference value: 0.01 +/- 0.0004 mm2); format: organism-based; details: in vivo, 2016 h
# [10] = Toxicity in Sprague-Dawley rat model of OVX-induced bone loss assessed as total uterine area at 5 mg/kg, po via gavage for 12 weeks (reference value: 0.11 +/- 0.003 mm2); format: organism-based; details: in vivo, 2016 h
# [11] = Antioxidant activity assessed as DPPH radical scavenging activity at 250 ug/ml after 30 mins by spectrophotometric method relative to control; format: functional
# In short: (§3)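 The compound was serially diluted from 1000 to 1.95 µg·ml⁻¹ and mixed 1:1 with DPPH in methanol. After 30 min at room temperature, absorbance was read at 517 nm. Scavenging (%) = [(Abc − Abs)/Abc] × 100, where Abc is DPPH without compound.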
# [12] = Antioxidant activity assessed as DPPH radical scavenging activity at 3.9 ug/ml after 30 mins by spectrophotometric method relative to control; format: functional; in short: as §3
# [13] = tested on: Calvarial osteoblast; experiment: Osteogenic activity in Sprague-Dawley rat calvarial osteoblasts assessed as mineralized nodule formation at 100 pM after 21 days by alizarin red-S staining based colorimetric method; format: functional; in short: as §1
# [14] = Hepatotoxicity in Sprague-Dawley rat model of OVX-induced bone loss assessed as morphological changes in liver at 1 to 5 mg/kg, po via gavage for 12 weeks by hematoxylin and eosin staining based assay; format: toxicity, organism-based; details: in vivo, 2016 h
# In short: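 Liver samples from ovariectomized rats after 12 weeks of treatment were dehydrated in isopropanol, cleared in xylene and paraffin-embedded. Transverse 5 µm sections were stained with hematoxylin and eosin and imaged.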
# [15] = Induction of osteoblast differentiation in Sprague-Dawley rat calvarial osteoblasts assessed as alkaline phosphatase activity after 48 hrs using PNPP as substrate by spectrophotometric method; format: functional, cell-based; details: Rattus norvegicus, Sprague-Dawley, Calvarial osteoblast, 48 h; read-out: EC50
# In short: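 Calvarial osteoblasts at 2 × 10³ cells/well. Treated 48 h with varied concentrations in differentiation medium (5% charcoal-treated FBS, 10 mM β-glycerophosphate, 50 µg·mL⁻¹ ascorbic acid). Total ALP read with PNPP substrate at 405 nm. Cell-free wells check for compound interference with substrate or absorbance.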
# [16] = tested on: Calvarial osteoblast; experiment: Increase in OCN protein expression in Sprague-Dawley rat calvarial osteoblasts at 100 pM after 48 hrs by Western blot analysis; format: functional, cell-based
# In short: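 Rat calvarial osteoblasts (pooled 1–2-day pups, collagenase/dispase digests) at 60–70% confluence treated 48 h. Whole-cell lysates immunoblotted with primary antibody overnight at 4 °C, then HRP secondary, with ECL detection. Densitometry gives fold change normalized to β-actin versus untreated cells. Mean ± SEM of three independent experiments.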
# [17] = tested on: Rattus norvegicus; experiment: Antiosteoporotic activity in Sprague-Dawley rat model of OVX-induced bone loss assessed as increase in femoral bone strength by measuring energy at 1 mg/kg, po via gavage for 12 weeks by 3 point bending test (reference value: 46.27 +/- 4.36 mJ); format: functional
# [18] = tested on: Rattus norvegicus; experiment: Antiosteoporotic activity in Sprague-Dawley rat model of OVX-induced bone loss assessed as increase in femoral bone strength by measuring stiffness at 1 mg/kg, po via gavage for 12 weeks by 3 point bending test (reference value: 122.07 +/- 12.18 N/mm); format: functional
# [19] = tested on: Calvarial osteoblast; experiment: Induction of osteoblast proliferation in Sprague-Dawley rat calvarial osteoblasts at 0.000001 to 1 uM after 48 hrs BrdU incorporation assay; format: functional, cell-based
# In short: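 2 × 10³ cells/well in duplicate plates, one for cell number and one for BrdU. Cells treated 48 h in differentiation medium, then BrdU added for a further 24 h. Fixed cells get anti-BrdU (1 h RT), then peroxidase secondary (30 min), TMB (30 min, dark), stop, read at 450 nm. Result given as BrdU(+) osteoblasts, % of total.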
# [20] = Toxicity in Sprague-Dawley rat model of OVX-induced bone loss assessed as total uterine area at 1 mg/kg, po via gavage for 12 weeks (reference value: 0.11 +/- 0.003 mm2); format: organism-based; details: in vivo, 2016 h
smiles,measurement,setting,value
CCOC(=O)c1cc2c([nH]c3ccccc32)c(C(c2nnnn2C(C)(C)C)N2CCN(C)CC2)n1 (stereo not given),Activity,[1],0.12 g
same,Activity,[2],Active
same,fold change (FC),[3],1.8 - 4.6
same,Activity,[4],60.87 mJ
same,Activity,[5],Active
same,Activity,[6],1.062 micrometer/day
same,Activity,[7],1.34 /millimeter
same,Activity,[8],Active
same,Activity,[9],0.012 mm2
same,Activity,[10],0.13 mm2
same,Activity,[11],37.8%
same,Activity,[12],3.82%
same,Activity,[13],70%
same,Activity,[14],Non-Toxic
same,EC50,[15],900 nM
same,Activity,[16],Active
same,Activity,[17],70.55 mJ
same,Activity,[18],151.3 N/mm
same,Activity,[19],Active
same,Activity,[20],0.14 mm2
